Test results as given in publication PMC7218746 (Biomacromolecules, 2020).
Ends that are not written are not given here.

Experiments:
[1] = system: Metalloprotease (type IV) collagenase from C. histolyticume; test: Kinetics of Pep-NC cleavage by collagenase; type: in vitro ADME; settings: GPC; for change of molecular weight after incubation with collagenase: collagenase 30 units·mL–1, 24 h
Procedure, shortened: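 Polymer at 5 mg·mL–1 in PBS pH 7.4 with 0.9 mM CaCl2 and 0.02% NaN3, held 3 h at 4 °C, then 37 °C. l-Pep-NC incubated with or without type IV collagenase (0.5 units·mL–1); d-Pep-NC with 30 units·mL–1 for 24 h. Timed l-Pep-NC aliquots quenched 1 h with 0.1 M EDTA, dialysed, lyophilised. Mn by GPC (DMF/10 mM LiCl, 65 °C, RI detection, PEG standards).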

[2] = Determination of cloud points of polymers; type: physicochemical; settings: in PBS; refers to Table 1
[3] = Dynamic light scattering; type: physicochemical; settings: DLS, 1 mg·mL–1 in PBS pH 7.4, 37 °C, 173° angle; micelles as prepared
[4] = 37 °C, 5 mg·mL–1 polymer in PBS pH 7.4 with 0.9 mM CaCl2

| Sequence | change of molecular weight after incubation with collagenase [1, 4] | LCST [2] | Z-average diameter [3] | change of molecular weight in the absence of the enzyme ([1]; 24 h, 37 °C, PBS pH 7.4) | time for cleavage of the peptide block ([1]; collagenase 0.5 units·mL–1, 37 °C, 5 mg·mL–1 polymer in PBS pH 7.4 with 0.9 mM CaCl2) |
| --- | --- | --- | --- | --- | --- |
| KGPQGIFGQK [D-Pep-NC, (NIPAM-co-HPMA-Cys)-PEG-D-Peptide-PEG-P(NIPAM-co-HPMA-Cys)] | did not change | – | – | – | – |
| KGPQGIFGQK [Pep-NC, P(NIPAM-co-HPMA-Cys)-PEG-peptide-PEG-P(NIPAM-co-HPMA-Cys)] | – | ~31 °C | 87 ± 1 nm | – | – |
| KGPQGIFGQK [L-Pep-NC, P(NIPAM-co-HPMA-Cys)-PEG-peptide-PEG-P(NIPAM-co-HPMA-Cys)] | reduced to half its original molecular weight | – | – | No change in the molecular weight | 160 min |
